Data taken from ChEMBL document CHEMBL4038268, “Methylpyrrole inhibitors of BET bromodomains” (Bioorg Med Chem Lett, 2017).

Columns and labels:
Protein polybromo-1 = Protein polybromo-1 (Homo sapiens, UniProt Q86U86); assay: Inhibition of human PBRM1 bromodomain 5 (S645 to D766 residues) expressed in bacterial expression system by BROMOscan assay
[1] = target: Bromodomain-containing protein 4 (Homo sapiens, UniProt O60885); assay: Inhibition of BRD4 (unknown origin) expressed in human H1299 cells co-expressing HPV16-LCR/E2 after 24 hrs by Bright Glo-luciferase reporter gene assay; assay type: cell-based
Summary of the method: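 Target-engagement reporter in an H1299-derived line carrying a stably integrated E2 expression cassette and an HPV-LCR-driven luciferase reporter. The read-out is BRD4-dependent E2-mediated transcriptional repression. EC50 is the mean of two measurements.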

[2] = target: Bromodomain-containing protein 7 (Homo sapiens, UniProt Q9NPI1); assay: Inhibition of human BRD7 (L125 to R254 residues) expressed in mammalian expression system by BROMOscan assay
Bromodomain-containing protein 7, sequence (Q9NPI1 whole entry, the tested form may be a part): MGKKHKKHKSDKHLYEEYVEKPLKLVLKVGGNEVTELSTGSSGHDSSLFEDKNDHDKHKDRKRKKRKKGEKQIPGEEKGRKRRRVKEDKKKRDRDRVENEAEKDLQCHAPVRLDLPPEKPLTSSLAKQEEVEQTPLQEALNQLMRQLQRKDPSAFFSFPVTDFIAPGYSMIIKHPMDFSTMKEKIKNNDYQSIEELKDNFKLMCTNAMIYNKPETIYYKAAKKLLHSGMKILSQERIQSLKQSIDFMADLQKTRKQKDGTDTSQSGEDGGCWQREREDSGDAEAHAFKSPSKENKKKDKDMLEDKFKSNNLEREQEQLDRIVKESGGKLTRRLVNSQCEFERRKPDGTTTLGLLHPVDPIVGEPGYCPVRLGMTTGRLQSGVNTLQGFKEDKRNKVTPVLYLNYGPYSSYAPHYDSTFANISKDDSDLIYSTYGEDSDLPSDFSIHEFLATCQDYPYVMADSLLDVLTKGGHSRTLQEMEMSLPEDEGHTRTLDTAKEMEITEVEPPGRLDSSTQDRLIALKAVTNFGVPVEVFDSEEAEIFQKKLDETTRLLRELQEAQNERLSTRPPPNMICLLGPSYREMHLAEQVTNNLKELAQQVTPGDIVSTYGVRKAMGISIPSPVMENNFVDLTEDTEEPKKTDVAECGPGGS

[3] = target: Chromatin remodeling regulator CECR2 (Homo sapiens, UniProt Q9BXF3); assay: Inhibition of human CECR2 (P423 to D543 residues) expressed in bacterial expression system by BROMOscan assay
[4] = target: SWI/SNF-related matrix-associated actin-dependent regulator of chromatin subfamily A member 4 (Homo sapiens, UniProt P51532); assay: Inhibition of human SMARCA4 (A1448 to S1575 residues) expressed in bacterial expression system by BROMOscan assay
SWI/SNF-related matrix-associated actin-dependent regulator of chromatin subfamily A member 4, sequence (P51532 whole entry, the tested form may be a part): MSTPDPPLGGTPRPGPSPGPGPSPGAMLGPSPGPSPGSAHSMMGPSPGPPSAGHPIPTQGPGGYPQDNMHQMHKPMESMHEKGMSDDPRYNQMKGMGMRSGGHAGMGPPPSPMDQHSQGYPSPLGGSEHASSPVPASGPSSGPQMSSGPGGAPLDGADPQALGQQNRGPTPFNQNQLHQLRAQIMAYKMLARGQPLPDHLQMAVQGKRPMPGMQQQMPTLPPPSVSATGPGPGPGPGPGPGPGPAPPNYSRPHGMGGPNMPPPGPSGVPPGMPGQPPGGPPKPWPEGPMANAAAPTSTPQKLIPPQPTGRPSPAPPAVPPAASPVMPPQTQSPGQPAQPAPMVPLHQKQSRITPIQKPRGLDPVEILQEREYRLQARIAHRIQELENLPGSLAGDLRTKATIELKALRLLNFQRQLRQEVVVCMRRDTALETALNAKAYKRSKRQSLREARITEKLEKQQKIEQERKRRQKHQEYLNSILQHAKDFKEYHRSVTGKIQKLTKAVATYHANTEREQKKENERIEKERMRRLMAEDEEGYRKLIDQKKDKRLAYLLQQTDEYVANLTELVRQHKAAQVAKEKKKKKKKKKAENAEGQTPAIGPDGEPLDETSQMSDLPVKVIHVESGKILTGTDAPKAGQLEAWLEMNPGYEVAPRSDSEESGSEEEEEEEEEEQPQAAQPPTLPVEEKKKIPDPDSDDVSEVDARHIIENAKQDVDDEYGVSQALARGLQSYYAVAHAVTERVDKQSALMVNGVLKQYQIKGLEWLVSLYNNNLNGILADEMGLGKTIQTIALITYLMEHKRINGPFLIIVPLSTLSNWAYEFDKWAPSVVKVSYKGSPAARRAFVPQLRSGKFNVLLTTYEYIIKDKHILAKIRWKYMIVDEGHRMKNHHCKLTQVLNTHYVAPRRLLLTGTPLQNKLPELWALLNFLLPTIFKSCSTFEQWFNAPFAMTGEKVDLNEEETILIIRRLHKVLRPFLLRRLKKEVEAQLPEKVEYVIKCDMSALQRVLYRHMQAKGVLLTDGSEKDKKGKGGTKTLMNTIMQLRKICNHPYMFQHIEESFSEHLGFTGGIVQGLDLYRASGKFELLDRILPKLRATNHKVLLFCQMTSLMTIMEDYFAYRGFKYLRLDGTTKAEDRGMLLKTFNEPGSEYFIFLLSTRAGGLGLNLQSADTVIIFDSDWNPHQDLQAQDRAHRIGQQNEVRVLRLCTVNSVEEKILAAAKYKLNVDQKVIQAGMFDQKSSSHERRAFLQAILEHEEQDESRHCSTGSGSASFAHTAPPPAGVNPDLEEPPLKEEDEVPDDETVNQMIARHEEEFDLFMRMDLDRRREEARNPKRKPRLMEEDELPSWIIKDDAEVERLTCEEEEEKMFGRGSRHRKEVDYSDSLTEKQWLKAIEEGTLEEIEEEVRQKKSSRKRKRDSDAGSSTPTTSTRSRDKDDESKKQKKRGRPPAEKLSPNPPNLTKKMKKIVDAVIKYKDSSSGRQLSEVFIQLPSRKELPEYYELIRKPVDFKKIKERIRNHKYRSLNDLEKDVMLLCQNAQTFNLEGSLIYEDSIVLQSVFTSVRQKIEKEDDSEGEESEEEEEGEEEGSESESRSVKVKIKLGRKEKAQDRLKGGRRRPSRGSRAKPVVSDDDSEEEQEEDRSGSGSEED

Mus musculus [5] = assay: Toxicity in SCID-Beige mouse assessed as body weight loss at 30 mg/kg, po qd for 21 days measured during compound dosing relative to control; assay type: organism-based; details: in vivo, 504 h
[6] = target: SWI/SNF-related matrix-associated actin-dependent regulator of chromatin subfamily A member 2 (Homo sapiens, UniProt P51531); assay: Inhibition of human SMARCA2 (S1377 to Q1486 residues) expressed in bacterial expression system by BROMOscan assay
[7] = target: Bromodomain-containing protein 9 (Homo sapiens) (UniProt Q9H8M2); assay: Inhibition of human BRD9 isoform 1 (R130 to V259 residues) expressed in bacterial expression system at 1 uM by BROMOscan assay relative to control
OPM-2 [8] = assay: Antitumor activity against human OPM2 cells xenografted in SCID-Beige mouse assessed as tumor growth inhibition at 30 mg/kg, po qd for 21 days measured twice per week during compound dosing relative to control; assay type: functional; details: OPM-2, po, 504 h, read-out: TGI
[9] = target: Transcription initiation factor TFIID subunit 1-like (Homo sapiens, UniProt Q8IZX4); assay: Inhibition of human TAF1L (Q1523 to D1654 residues) expressed in bacterial expression system by BROMOscan assay
Transcription initiation factor TFIID subunit 1-like, sequence (Q8IZX4 whole entry, the tested form may be a part): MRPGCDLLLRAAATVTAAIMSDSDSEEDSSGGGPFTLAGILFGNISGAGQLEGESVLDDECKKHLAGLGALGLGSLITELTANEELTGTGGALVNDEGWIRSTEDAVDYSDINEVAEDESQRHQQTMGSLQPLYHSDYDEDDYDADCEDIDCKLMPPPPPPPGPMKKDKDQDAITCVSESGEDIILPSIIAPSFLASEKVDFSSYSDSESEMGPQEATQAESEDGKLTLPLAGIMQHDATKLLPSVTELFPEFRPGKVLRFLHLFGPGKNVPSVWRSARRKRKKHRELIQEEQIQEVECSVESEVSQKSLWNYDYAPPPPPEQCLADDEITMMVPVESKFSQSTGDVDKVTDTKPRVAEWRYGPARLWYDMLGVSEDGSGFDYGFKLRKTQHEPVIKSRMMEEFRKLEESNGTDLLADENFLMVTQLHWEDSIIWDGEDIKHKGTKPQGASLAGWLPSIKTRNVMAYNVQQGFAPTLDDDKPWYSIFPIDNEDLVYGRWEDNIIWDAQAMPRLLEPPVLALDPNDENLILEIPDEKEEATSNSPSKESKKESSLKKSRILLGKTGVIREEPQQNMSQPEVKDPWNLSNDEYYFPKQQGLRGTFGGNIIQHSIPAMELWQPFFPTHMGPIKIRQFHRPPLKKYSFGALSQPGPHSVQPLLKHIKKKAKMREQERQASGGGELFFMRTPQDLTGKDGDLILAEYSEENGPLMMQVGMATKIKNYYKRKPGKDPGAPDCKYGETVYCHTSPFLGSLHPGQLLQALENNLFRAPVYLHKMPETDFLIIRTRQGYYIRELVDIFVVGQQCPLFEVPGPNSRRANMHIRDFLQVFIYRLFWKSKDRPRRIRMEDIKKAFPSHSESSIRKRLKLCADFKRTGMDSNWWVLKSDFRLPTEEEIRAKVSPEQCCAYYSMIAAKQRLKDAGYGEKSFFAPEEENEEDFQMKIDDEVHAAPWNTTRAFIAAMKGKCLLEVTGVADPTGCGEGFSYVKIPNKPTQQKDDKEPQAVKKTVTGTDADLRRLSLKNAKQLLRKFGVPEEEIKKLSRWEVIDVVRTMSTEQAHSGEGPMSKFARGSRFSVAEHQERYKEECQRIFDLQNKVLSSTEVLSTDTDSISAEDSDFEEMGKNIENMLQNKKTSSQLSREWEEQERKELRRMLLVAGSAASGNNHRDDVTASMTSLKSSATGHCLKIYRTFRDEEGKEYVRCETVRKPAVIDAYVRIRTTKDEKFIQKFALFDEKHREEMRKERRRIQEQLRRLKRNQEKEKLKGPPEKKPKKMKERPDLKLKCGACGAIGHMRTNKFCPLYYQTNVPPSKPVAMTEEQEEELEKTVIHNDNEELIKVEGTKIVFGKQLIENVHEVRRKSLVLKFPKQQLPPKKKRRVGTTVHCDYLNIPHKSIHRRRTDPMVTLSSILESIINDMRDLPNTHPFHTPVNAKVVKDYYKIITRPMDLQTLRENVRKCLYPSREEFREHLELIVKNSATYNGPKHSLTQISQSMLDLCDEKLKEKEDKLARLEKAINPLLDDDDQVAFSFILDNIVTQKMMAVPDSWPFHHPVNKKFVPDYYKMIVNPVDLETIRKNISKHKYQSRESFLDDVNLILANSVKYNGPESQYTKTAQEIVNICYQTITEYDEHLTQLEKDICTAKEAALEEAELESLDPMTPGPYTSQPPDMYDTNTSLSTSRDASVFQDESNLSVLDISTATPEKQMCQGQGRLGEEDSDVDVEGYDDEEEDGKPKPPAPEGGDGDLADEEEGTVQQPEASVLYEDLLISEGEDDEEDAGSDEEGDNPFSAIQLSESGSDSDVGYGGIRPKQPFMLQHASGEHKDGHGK

[10] = target: Histone acetyltransferase KAT2A (Homo sapiens, UniProt Q92830); assay: Inhibition of human GCN5L2 (E726 to K837 residues) expressed in bacterial expression system by BROMOscan assay
Histone acetyltransferase KAT2A, sequence (Q92830 whole entry, the tested form may be a part): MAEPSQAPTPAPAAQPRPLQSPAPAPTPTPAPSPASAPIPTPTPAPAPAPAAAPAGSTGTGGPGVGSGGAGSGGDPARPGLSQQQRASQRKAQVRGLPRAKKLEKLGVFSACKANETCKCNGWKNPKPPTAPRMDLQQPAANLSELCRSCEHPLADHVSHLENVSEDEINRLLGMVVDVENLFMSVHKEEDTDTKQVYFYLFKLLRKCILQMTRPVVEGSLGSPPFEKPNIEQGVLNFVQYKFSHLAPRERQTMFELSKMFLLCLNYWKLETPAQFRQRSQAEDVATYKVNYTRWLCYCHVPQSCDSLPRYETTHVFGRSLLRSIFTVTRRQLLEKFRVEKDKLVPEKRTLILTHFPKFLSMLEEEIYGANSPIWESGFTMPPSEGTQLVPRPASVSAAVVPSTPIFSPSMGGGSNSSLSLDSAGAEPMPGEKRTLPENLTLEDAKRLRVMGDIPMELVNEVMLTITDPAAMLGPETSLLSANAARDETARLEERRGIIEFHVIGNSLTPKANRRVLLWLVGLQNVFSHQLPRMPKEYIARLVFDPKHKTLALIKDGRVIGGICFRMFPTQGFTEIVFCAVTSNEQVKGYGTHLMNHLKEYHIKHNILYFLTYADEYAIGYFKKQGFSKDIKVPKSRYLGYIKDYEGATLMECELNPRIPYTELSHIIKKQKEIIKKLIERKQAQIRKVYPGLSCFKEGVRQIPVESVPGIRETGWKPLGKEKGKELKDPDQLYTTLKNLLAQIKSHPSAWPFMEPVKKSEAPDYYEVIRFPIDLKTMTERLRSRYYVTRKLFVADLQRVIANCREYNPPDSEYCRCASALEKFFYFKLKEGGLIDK

CREB-binding protein = CREB-binding protein (Homo sapiens, UniProt Q92793); assay: Inhibition of human CREBBP (R1081 to G1197 residues) expressed in bacterial expression system by BROMOscan assay
[11] = Toxicity in po dosed SCID-Beige mouse administered once daily; assay type: organism-based; details: in vivo
Summary of the method: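 Oral once-daily dosing in mice bearing OPM-2 multiple myeloma xenografts. Tolerability was judged from mean body-weight loss over the course of the study.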

OPM-2 [12] = assay: Antitumor activity against human OPM2 cells xenografted in SCID-Beige mouse assessed as tumor growth inhibition at 100 mg/kg, po qd for 14 days measured twice per week during compound dosing relative to control; assay type: functional; details: OPM-2, po, 336 h, read-out: TGI
Summary of the method: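 OPM-2 multiple myeloma xenografts in mice dosed orally over 14 days. Either once daily at 100 mg/kg or twice daily at 50 mg/kg ×2, the same total dose. Tumor growth inhibition was calculated over the treatment period. Mean ± SE, n = 10 per group.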

[13] = target: Bromodomain-containing protein 1 (Homo sapiens, UniProt O95696); assay: Inhibition of human BRD1 (E556 to A688 residues) expressed in bacterial expression system by BROMOscan assay
[14] = target: Histone acetyltransferase KAT2B (Homo sapiens, UniProt Q92831); assay: Inhibition of human PCAF (G715 to D831 residues) expressed in mammalian expression system by BROMOscan assay
[15] = target: Bromodomain adjacent to zinc finger domain protein 2B (Homo sapiens, UniProt Q9UIF8); assay: Inhibition of human BAZ2B (S2054 to S2168 residues) expressed in bacterial expression system by BROMOscan assay
OPM-2 [16] = assay: Antitumor activity against human OPM2 cells xenografted in SCID-Beige mouse assessed as tumor growth inhibition at 100 mg/kg, po bid for 14 days measured twice per week during compound dosing relative to control; assay type: functional; details: OPM-2, po, 336 h, read-out: TGI
Mus musculus [17] = assay: Toxicity in SCID-Beige mouse assessed as body weight loss at 150 mg/kg, po qd for 21 days measured during compound dosing relative to control; assay type: organism-based; details: in vivo, 504 h
OPM-2 [18] = assay: Antitumor activity against human OPM2 cells xenografted in SCID-Beige mouse assessed as tumor growth inhibition at 150 mg/kg, po qd for 21 days measured twice per week during compound dosing relative to control; assay type: functional; details: OPM-2, po, 504 h, read-out: TGI

SMILES	IC50 (Protein polybromo-1) [nM]	EC50 [1] [nM]	IC50 [2] [nM]	IC50 [3] [nM]	IC50 [4] [nM]	Activity (Mus musculus [5]) [%]	IC50 [6] [nM]	inhibition [7] [%]	inhibition in vivo at 30 mg/kg (OPM-2 [8]) [%]	IC50 [9] [nM]	IC50 [10] [nM]	IC50 (CREB-binding protein) [nM]	MTD [11] [mg/kg/day]	inhibition in vivo at 100 mg/kg (OPM-2 [12]) [%]	IC50 [13] [nM]	IC50 [14] [nM]	IC50 [15] [nM]	inhibition in vivo at 100 mg/kg (OPM-2 [16]) [%]	Activity (Mus musculus [17]) [%]	inhibition in vivo at 150 mg/kg (OPM-2 [18]) [%]
Cn1cc(-c2cc(S(C)(=O)=O)ccc2Oc2ccc(F)cc2F)c2cc[nH]c(=O)c21	> 1000	150	> 1000	> 1000	> 1000	1 to 3	> 1000	88	64	> 1000	> 1000	–	–	–	–	–	–	–	–	–
Cc1[nH]c(-c2cc(NS(C)(=O)=O)ccc2Oc2ccccc2)c2c1C(=O)CCC2	> 1000	51	> 1000	> 1000	> 1000	–	1000	67	–	> 1000	> 1000	1000	100	53	> 1000	> 1000	> 1000	73	–	–
Cc1[nH]c(-c2cc(S(C)(=O)=O)ccc2Oc2ccc(F)cc2F)c2c1C(=O)NCC2	–	290	–	–	–	–	–	–	–	–	–	1000	–	–	> 1000	–	> 1000	–	1 to 3	68
